In brackets after ≈: the same amount, converted by molar mass. Activity calls are given as the source filed them.
Legend:
[1] = Microsomal stability in mouse liver microsomes assessed as half life; type: ADME, Microsome
[2] = target: T1, Muscarinic acetylcholine receptor M5 (Homo sapiens, UniProt P08912); experiment: Displacement of […] from human muscarinic M5 receptor assessed as inhibition constant by radioligand displacement assay
T1 sequence (P08912 whole entry): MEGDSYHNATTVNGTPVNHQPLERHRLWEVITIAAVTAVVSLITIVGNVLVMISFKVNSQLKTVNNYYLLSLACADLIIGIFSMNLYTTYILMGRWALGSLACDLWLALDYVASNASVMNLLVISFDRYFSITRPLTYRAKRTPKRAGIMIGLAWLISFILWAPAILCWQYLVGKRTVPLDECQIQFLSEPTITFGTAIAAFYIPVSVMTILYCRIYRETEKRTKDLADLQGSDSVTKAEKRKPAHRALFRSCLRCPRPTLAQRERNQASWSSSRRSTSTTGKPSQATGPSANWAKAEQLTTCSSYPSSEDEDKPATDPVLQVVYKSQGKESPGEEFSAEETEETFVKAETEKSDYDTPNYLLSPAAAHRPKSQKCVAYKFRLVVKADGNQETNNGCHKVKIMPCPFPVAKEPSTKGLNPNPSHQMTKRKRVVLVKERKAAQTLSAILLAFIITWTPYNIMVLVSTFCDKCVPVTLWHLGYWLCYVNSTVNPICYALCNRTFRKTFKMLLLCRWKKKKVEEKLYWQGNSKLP

[3] = Stability in simulated gastric fluid assessed as parent compound remaining after 120 mins; type: ADME; conditions: simulated gi fluid, 2 h
Method in brief: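 Incubation in simulated gastric or intestinal fluid; percent parent remaining read at 120 min.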

Mus musculus [4] = experiment: Anti-asthmatic activity against OVA/Aspergillus-sensitized protease-mediated C57BL/6J mouse model allergic asthma assessed as reduction in neutrophils in BAL fluid at 10 mg/kg,ip followed by 0.5 hrs OVA challenge and measured after 48 hrs; type: functional, organism-based; conditions: time 48.5 hrs
[5] = Intraperitoneal bioavailability in Wistar rat at 3 mg/kg and measured upto 24 hrs; conditions: in vivo, ip
[6] = Acute toxicity in Wistar rat assessed as morbidity at 1 to 10 mg/kg, ip and measured upto 24 hrs; type: organism-based; conditions: in vivo, dose 1-10 mg/kg
Method in brief: (§1)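 Male Wistar rats; single dose at 1, 3 or 10 mg/kg i.p., or 0.5 mg/kg i.v. Animals were watched for mortality and morbidity over the experimental period, in the course of a plasma pharmacokinetic study.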

P2Y purinoceptor 14 = target: T2, P2Y purinoceptor 14 (Homo sapiens, UniProt Q15391); experiment: Displacement of fluorescent tracer 4-(4-(1-(4-(1-(6-(3-carboxylato-4-(3-iminio-3H-xanthen-9-yl)benzamido)hexyl)-4,5-dihydro-1H-pyrrol-3-yl)butyl)piperidin-1-ium-4-yl)phenyl)-7-(4-(trifluoromethyl)phenyl)-2-naphthoate from human P2Y14R stably expressed in CHO cells by flow cytometry; type: cell-based
T2 sequence (Q15391 whole entry): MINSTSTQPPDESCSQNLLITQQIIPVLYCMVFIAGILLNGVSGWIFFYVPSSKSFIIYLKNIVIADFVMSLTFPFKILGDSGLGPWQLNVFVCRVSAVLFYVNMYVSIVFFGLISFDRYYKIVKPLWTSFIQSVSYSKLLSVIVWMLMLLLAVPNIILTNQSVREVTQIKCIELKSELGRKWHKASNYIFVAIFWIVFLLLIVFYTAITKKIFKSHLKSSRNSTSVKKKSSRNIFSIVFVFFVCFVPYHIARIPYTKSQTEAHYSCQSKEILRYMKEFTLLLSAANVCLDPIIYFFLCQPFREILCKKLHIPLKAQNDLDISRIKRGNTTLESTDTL
Method in brief: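 Whole-cell competitive binding: CHO cells expressing hP2Y14R (or HEK-293 cells expressing mP2Y14R) incubated with AlexaFluor488-labelled antagonist tracer at 20 nM.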

HepG2 = experiment: Cytotoxicity in human HepG2 cells assessed as reduction in cell viability; type: toxicity, cell-based
[7] = Stability in mouse plasma assessed as parent compound remaining at 1 uM and measured at 120 mins by LC-MS/MS analysis; type: ADME, cell-free; conditions: 2 h
Method in brief: (§2)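 Plasma from human, rat and mouse; percent parent remaining at 120 min.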

[8] = Stability in rat plasma assessed as parent compound remaining at 1 uM and measured at 120 mins by LC-MS/MS analysis; type: ADME, cell-free; conditions: 2 h; method in brief: as §2
[9] = Protein binding in rat plasma assessed as bound fraction; type: ADME, cell-free
[10] = target: Voltage-gated inwardly rectifying potassium channel KCNH2 (Homo sapiens, UniProt Q12809); experiment: Inhibition of human ERG stably expressed in human HEK293 cells incubated for 2 hrs by TAMRA based fuorescence polarization assay; type: toxicity, cell-based
Method in brief: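 hERG inhibition measured in a fluorescent dye-binding assay.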

[11] = Half life in Wistar rat at 3 mg/kg, ip and measured upto 24 hrs; type: ADME, organism-based; conditions: in vivo
[12] = Acute toxicity in Wistar rat assessed as mortality at 1 to 10 mg/kg, ip and measured upto 24 hrs; type: organism-based; conditions: in vivo, dose 1-10 mg/kg; method in brief: as §1
[13] = Cmax in Wistar rat plasma at 10 mg/kg, ip and measured upto 24 hrs; type: ADME, organism-based; design: time < 24 hrs, dose 10 mg/kg, route ip
Mus musculus [14] = experiment: Antiallodynic activity in CCI surgery neuropathic pain Hsd:ICR mouse model assessed as reversal of mechano-allodynia by measuring paw withdrawal threshold at 10 micromol/kg,ip and measured upto 5 days by von frey test; type: functional, organism-based; conditions: dose 10.0 µmol/kg, time <= 5.0 day
Method in brief: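 CCI neuropathic pain in adult male Hsd:ICR (CD-1) mice (20–30 g). Single i.p. injection on day 7 after sciatic nerve constriction, at peak pain. Vehicle 10% (Kolliphor HS 15:DMSO 5:95) in saline, 0.2 mL. Paw withdrawal threshold by von Frey filaments on ipsilateral and contralateral hindpaws. Mean ± SD; two-way ANOVA with Dunnett's test versus day 0 and day 7.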

[15] = Protein binding in mouse plasma assessed as bound fraction; type: ADME, cell-free
Cytochrome P450 2C19 = Cytochrome P450 2C19 (Homo sapiens, UniProt P33261); experiment: Inhibition of CYP2C19 (unknown origin); type: ADME
[16] = Solubility of compound in pH 7.4 incubated for 20 hrs by pION method; type: physicochemical; conditions: buffer, pH 7.4, 20 h
Method in brief: (§3)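 pION method: 5 mM DMSO stocks diluted 1:100 into pION buffer at pH 4.0 or 7.4, incubated 20 h. Undissolved material removed by centrifugation at 14,000 rpm for 20 min, then supernatant mixed 1:1 with n-propanol. […] Mean ± SD reported.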

[17] = Solubility of compound in pH 4.0 incubated for 20 hrs by pION method; type: physicochemical; conditions: buffer, pH 4, 20 h; method in brief: as §3
Mus musculus [18] = experiment: Protection against cardiac ischemia/reperfusion induced C57BL/6J mouse injury model assessed as reduction in infarct size at 2 mg/kg, sc prior to 0.5 hrs of myocardial ischemia and 48 h of reperfusion (Rvb= 26.4%); type: functional; design: scale not given: the % may be the effect or the level left; conditions: time 48.5 hrs
[19] = Acute toxicity in Wistar rat assessed as morbidity at 0.5 mg/kg, iv and measured upto 24 hrs; type: organism-based; conditions: in vivo; method in brief: as §1
[20] = Stability in human plasma assessed as parent compound remaining at 1 uM and measured at 120 mins by LC-MS/MS analysis; type: ADME, cell-free; conditions: 2 h; method in brief: as §2

Sequence of Cytochrome P450 2C19 (P33261 whole entry): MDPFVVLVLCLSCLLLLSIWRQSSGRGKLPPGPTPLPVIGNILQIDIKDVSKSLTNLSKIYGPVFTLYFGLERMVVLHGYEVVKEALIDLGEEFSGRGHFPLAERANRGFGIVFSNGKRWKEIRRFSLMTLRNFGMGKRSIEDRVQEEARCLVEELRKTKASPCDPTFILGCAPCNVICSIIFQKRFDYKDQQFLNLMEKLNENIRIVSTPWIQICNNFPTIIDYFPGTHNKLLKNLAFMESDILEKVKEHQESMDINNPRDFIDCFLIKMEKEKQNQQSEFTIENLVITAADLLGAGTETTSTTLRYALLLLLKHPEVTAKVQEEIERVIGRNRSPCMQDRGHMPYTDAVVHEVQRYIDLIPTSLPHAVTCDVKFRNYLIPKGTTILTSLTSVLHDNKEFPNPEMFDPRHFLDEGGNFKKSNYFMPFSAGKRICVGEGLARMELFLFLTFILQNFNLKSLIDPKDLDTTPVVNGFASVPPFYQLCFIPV
Sequence of Voltage-gated inwardly rectifying potassium channel KCNH2 (Q12809 whole entry): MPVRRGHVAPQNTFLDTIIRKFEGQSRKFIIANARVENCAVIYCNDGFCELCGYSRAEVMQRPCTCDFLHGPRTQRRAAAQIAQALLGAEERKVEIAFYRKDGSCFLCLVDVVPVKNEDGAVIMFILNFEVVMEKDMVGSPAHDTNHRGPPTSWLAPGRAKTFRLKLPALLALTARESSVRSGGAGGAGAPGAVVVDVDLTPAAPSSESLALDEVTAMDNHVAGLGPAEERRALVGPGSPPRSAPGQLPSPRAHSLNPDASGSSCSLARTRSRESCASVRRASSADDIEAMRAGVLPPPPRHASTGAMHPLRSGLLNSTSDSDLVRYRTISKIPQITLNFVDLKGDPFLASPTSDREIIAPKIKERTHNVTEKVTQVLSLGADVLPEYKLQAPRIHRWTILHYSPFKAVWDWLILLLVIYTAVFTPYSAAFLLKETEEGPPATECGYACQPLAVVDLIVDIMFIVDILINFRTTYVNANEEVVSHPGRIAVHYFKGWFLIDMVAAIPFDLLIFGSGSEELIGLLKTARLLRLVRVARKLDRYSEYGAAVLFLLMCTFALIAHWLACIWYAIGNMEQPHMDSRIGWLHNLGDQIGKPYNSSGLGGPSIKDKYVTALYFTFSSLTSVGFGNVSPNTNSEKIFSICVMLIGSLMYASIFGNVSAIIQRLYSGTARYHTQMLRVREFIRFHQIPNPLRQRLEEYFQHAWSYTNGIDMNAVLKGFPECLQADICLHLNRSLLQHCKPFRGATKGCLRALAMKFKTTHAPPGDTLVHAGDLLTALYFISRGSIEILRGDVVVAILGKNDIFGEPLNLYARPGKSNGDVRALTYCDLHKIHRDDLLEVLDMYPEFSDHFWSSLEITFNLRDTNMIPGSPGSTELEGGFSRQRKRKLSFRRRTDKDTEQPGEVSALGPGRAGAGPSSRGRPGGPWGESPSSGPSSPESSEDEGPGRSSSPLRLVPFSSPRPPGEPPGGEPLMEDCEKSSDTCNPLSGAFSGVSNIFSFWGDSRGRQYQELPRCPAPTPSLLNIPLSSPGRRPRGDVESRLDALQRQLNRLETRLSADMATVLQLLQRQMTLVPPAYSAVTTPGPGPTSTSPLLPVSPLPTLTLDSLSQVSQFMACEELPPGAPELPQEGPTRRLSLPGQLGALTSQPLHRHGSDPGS

SMILES: O=C(O)c1cc(-c2ccc([C@]3(O)[C@@H]4CNC[C@H]3C4)cc2)c2ccc(-c3ccc(C(F)(F)F)cc3)cc2c1
- t1/2 [1]: 355 min
- Ki [2]: 6 µM
- Stability [3]: 69.8%
- Activity (Mus musculus [4]): inactive
- bioavailability [5]: 114%
- Activity [6]: Non-Toxic
- IC50 (P2Y purinoceptor 14): 5.92 nM
- IC50 (HepG2): 32.6 µM
- Stability [7]: 100%
- Stability [8]: 81.3%
- PPB [9]: 99.48%
- IC50 [10]: > 30 µM
- t1/2 [11]: 4.32 h
- Activity [12]: Non-Toxic
- Cmax [13]: 4 µM
- Activity (Mus musculus [14]): Active
- PPB [15]: 99.86%
- IC50 (Cytochrome P450 2C19): > 30 µM
- solubility [16]: 1.4 µg/mL (≈ 2.78 µM)
- solubility [17]: 7.1 µg/mL (≈ 14.1 µM)
- Activity (Mus musculus [18]): 31.8%
- Activity [19]: Non-Toxic
- Stability [20]: 91.1%

— ChEMBL document CHEMBL5331128, “Alicyclic Ring Size Variation of 4-Phenyl-2-naphthoic Acid Derivatives as P2Y14 Receptor Antagonists” (J Med Chem, 2023)
